Source: PubChem BioAssay AID493187 (Sanford-Burnham Center for Chemical Genomics, 2011)
Screen size: about 340,000 compounds; about 190 (0.056%) were called active.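 The calls were made as follows: active = activation of 40% or more at 20 µM, a change of -40% or lower; inactive = the rest.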 This excerpt belongs to a sample that is enriched for actives.

Biological target: Hexokinase HKDC1 (Homo sapiens) (UniProt Q2TB90)
Assay: enhancers of human HKDC1 enzyme activity – biochemical, fluorescence, uHTS, primary screen (AID 493187)
Conditions: recombinant HKDC1, G6PDH/diaphorase resazurin fluorescence; at 20 µM; active compounds read low
Outline: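 Material – in-house human HKDC1 enzyme, G6PDH and diaphorase coupling enzymes · Input – HKDC1 at 5 µg/mL final · Buffer or medium – pH 8.0 Tris with MgCl2 · Dosing – single compound dose of 20 µM, 1% DMSO final · Incubation – 90 min, room temperature · Technique – resorufin fluorescence from 100 µM resazurin, NADP 1 mM, Ex 525/Em 613 nm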

Chain of Hexokinase HKDC1 (Homo sapiens) (Q2TB90 whole entry, looked up): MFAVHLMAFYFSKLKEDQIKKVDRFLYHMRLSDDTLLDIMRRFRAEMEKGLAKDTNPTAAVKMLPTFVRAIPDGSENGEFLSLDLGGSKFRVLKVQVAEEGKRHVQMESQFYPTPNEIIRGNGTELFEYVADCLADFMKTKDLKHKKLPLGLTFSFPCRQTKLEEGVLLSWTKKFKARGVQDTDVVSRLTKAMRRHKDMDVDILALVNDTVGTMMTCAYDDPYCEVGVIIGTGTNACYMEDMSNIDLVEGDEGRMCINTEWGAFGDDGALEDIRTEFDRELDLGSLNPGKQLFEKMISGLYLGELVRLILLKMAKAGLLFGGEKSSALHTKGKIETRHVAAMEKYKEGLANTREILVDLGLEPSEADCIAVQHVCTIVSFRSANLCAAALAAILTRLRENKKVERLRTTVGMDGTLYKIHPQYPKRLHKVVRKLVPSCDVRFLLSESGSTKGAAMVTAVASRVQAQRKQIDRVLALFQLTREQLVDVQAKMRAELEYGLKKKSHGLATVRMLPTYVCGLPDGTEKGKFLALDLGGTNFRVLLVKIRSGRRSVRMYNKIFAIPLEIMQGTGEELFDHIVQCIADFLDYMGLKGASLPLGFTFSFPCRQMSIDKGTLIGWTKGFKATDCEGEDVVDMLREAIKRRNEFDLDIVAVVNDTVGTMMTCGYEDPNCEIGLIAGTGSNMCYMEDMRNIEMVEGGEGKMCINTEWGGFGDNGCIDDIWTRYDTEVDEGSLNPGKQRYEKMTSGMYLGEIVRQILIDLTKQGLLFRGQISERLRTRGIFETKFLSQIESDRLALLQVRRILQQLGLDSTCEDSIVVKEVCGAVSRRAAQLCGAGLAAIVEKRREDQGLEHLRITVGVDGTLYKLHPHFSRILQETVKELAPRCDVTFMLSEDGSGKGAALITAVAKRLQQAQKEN

Activity change, negative = activation, active:
Cc1cc(C2=NNC(=Nc3ccc(S(=O)(=O)N4CCOCC4)cc3)SC2)c(C)n1CC1CCCO1 (stereo not drawn) -70%
Clc1cccc(N=C2NN=C(c3ccc4c(c3)OCCO4)CS2)c1 -169%
O=C(CSc1cccc2cccnc12)N/N=C/c1cccnc1 -52.6%
Cc1ccc2oc(=O)c3cnn(CC(=O)N4CCCCCC4)c3c2c1 -44.7%
Cc1ccc(Nc2nc(-c3sc(NC(=O)c4ccccc4)nc3C)cs2)cc1 -77.6%
C[N+](C)(CCCCCC[N+](C)(C)CCCN1C(=O)c2cccc3cccc(c23)C1=O)CCCN1C(=O)c2cccc3cccc(c23)C1=O -66.9%
CC(=O)/C(=N\Nc1ccc(Cl)cc1Cl)Sc1cccc2cccnc12 -40.8%
CCc1ccc2c(c1)C1(NN=C(c3ccccc3)S1)C(=O)N2 (stereo not drawn) -48.1%

Activity change, negative = activation, inactive:
CC(C)(C)Nc1c(N)c(=O)oc2ccccc12 44.6%
Cc1cc(C(=O)CCl)c(C)n1CC1COc2ccccc2O1 (stereo not drawn) 38.2%
O=C(c1cccnc1)N(c1cc2sc(=O)oc2c2ccccc12)S(=O)(=O)c1ccccc1 38.2%
COc1ccc(NC(=O)CSc2ccc(-c3ccco3)nn2)c(OC)c1 47.3%
Nc1ccc2nc3c(=O)[nH]c(=S)[nH]c3nc2c1 69.9%
COc1ccc(C(CCN(Cc2ccc(OC)c(OC)c2)C(=O)CCl)c2ccccc2)cc1 (stereo not drawn) 35.4%
O=C1C(Cl)=C(Oc2ccccc2)C(=O)c2ccccc21 65.2%
O=c1[nH]c2ccccc2n2c(-c3ccccc3)nnc12 46.7%
CC(=O)N(C1=C(Cl)C(=O)c2ccccc2C1=O)c1ccc(C(=O)O)cc1 52.2%
CCOC(=O)CSc1nc2ccc(C)cc2n2cnnc12 53%
O=c1ccc2c(-c3ccccc3S(=O)(=O)O)c3ccc(O)c(O)c3oc-2c1O 38.4%
COc1ccc(N(CC(=O)N/N=C/c2cccc3c2OCCO3)S(=O)(=O)c2ccc(NC(C)=O)cc2)cc1 38.1%
O=C(NC1=CC(=O)c2ccccc2C1=O)c1ccccc1 54.1%
O=S(=O)(Nc1ccc(O)c2ccccc12)c1ccc(OC(F)(F)F)cc1 52%
CN1c2ccc(C=O)c3c(C=O)ccc(c23)N(C)C1(C)C 36.4%
CCn1cc(C(=O)NCc2ccc3c(c2)OCO3)c2cc(OC)c(OC)cc2c1=O 37.8%
COc1ccc2c(c1)c(=Cc1ccc(N(C)C)cc1)c1cc(-c3ccccc3)[n+](C)n12 43.2%
CCC(=C/c1sc2ccc3ccccc3c2[n+]1C)/C=C1\Sc2ccc3ccccc3c2N1C 45%
CCCc1nc2oc3c(OCC)ncnc3c2c2c1COC(C)(C)C2 37.7%
CCOC(=O)C1=C(c2ccc(OC)cc2)C(=O)c2ccccc2C1=O 81.4%
